Measurements published in ChEMBL document CHEMBL5303300, “EUbOPEN Chemogenomics Library - Multiplex” (2023).
Where “and” joins values, the source holds several entries; their conditions need not be identical. Equal entries are not always repeated.

Tested on: HEK-293T
Test: Multiplex assay against HEK293T
Format: toxicity, cell-based
Conditions: human, number of replicates 2
In short: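 Values for tubulin, mitochondrial-mass and membrane-permeability phenotypes are per cents of cells with healthy nuclei. These cells were identified by CellPathfinder machine-learning gating of live cells that had been stained at seeding with Hoechst33342, BioTracker Green Microtubule Cytoskeleton Dye, MitoTracker Red and Annexin V Alexa Fluor 680 and imaged on a CQ1 microscope at 37°C and 5% CO2 after compound addition. The gating first set Hoechst high-intensity objects apart from normal cells, then split normal cells into healthy, pyknosed or fragmented nuclei, and pyknosed cells into mitotic or apoptotic.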

[1] = 12 h, 1 µM, compound concentration 1 uM
[2] = 12 h, 10 µM, compound concentration 10 uM
[3] = 24 h, 1 µM, compound concentration 1 uM
[4] = 24 h, 10 µM, compound concentration 10 uM
[5] = 48 h, 1 µM, compound concentration 1 uM
[6] = 48 h, 10 µM, compound concentration 10 uM

## Cn1ncc(NC(=O)c2nc(-c3c(F)cccc3F)sc2N)c1N1CC[C@@H](N)[C@H](F)CC1
[1]
  Population Apoptotic (%): 29% and 32%
  Population Healthy Nuclei (%): 85% and 86%
  Population Mitochondria Different-Phenotype (%): 10% and 6%
  Population Mitotic Cells (%): 70% and 67%
  Population Normal (%): 92% and 95%
  Population Pyknosed Nuclei (%): 10%
  Population Tubulin-Different-Phenotype (%): 42% and 32%
  Total Cell Count: 737 and 724
[2]
  Population Apoptotic (%): 34% and 47%
  Population Healthy Nuclei (%): 81% and 80%
  Population Mitotic Cells (%): 65% and 52%
  Population Normal (%): 95% and 97%
  Population Pyknosed Nuclei (%): 16%
  Population Tubulin-Different-Phenotype (%): 54% and 47%
  Total Cell Count: 730 and 672
[3]
  Population Apoptotic (%): 21% and 25%
  Population Healthy Nuclei (%): 87% and 86%
  Population Mitochondria Different-Phenotype (%): 4%
  Population Mitotic Cells (%): 78% and 74%
  Population Normal (%): 93% and 90%
  Population Pyknosed Nuclei (%): 8% and 9%
  Population Tubulin-Different-Phenotype (%): 25% and 21%
  Total Cell Count: 1100 and 1020
[4]
  Population Apoptotic (%): 47% and 52%
  Population Healthy Nuclei (%): 85% and 86%
  Population Mitochondria Different-Phenotype (%): 16%
  Population Mitotic Cells (%): 52% and 47%
  Population Normal (%): 97% and 95%
  Population Tubulin-Different-Phenotype (%): 44% and 41%
  Total Cell Count: 753 and 689
[5]
  Population Apoptotic (%): 15%
  Population Healthy Nuclei (%): 86% and 85%
  Population Mitotic Cells (%): 90% and 84%
  Population Normal (%): 89% and 85%
  Population Pyknosed Nuclei (%): 4% and 5%
  Population Tubulin-Different-Phenotype (%): 12% and 13%
  Total Cell Count: 2209 and 1829
[6]
  Population Apoptotic (%): 44% and 55%
  Population Healthy Nuclei (%): 89% and 87%
  Population Mitochondria Different-Phenotype (%): 10%
  Population Mitotic Cells (%): 55%
  Population Normal (%): 94% and 92%
  Population Pyknosed Nuclei (%): 4% and 6%
  Population Tubulin-Different-Phenotype (%): 29% and 23%
  Total Cell Count: 770 and 768

## COc1ncc(-c2cc(-c3ncc(CN4C[C@@H](C)O[C@@H](C)C4)o3)c3cn[nH]c3c2)cc1NS(C)(=O)=O
[1]
  Population Apoptotic (%): 48% and 56%
  Population Fragmented Nuclei (%): 3% and 2%
  Population Healthy Nuclei (%): 86% and 81%
  Population Hoechst High Intensity Objects (%): 10%
  Population Membrane Permeable-Phenotype (%): 4% and 1%
  Population Mitochondria Different-Phenotype (%): 17% and 26%
  Population Mitotic Cells (%): 51% and 43%
  Population Normal (%): 89%
  Population Pyknosed Nuclei (%): 10% and 15%
  Population Tubulin-Different-Phenotype (%): 65% and 71%
  Total Cell Count: 695 and 654
[2]
  Population Apoptotic (%): 46% and 58%
  Population Fragmented Nuclei (%): 2% and 3%
  Population Healthy Nuclei (%): 75% and 82%
  Population Hoechst High Intensity Objects (%): 9%
  Population Membrane Permeable-Phenotype (%): 0% and 1%
  Population Mitochondria Different-Phenotype (%): 54% and 51%
  Population Mitotic Cells (%): 53% and 41%
  Population Normal (%): 90%
  Population Pyknosed Nuclei (%): 22% and 14%
  Population Tubulin-Different-Phenotype (%): 88% and 87%
  Total Cell Count: 336 and 358
[3]
  Population Apoptotic (%): 40% and 54%
  Population Fragmented Nuclei (%): 7% and 5%
  Population Healthy Nuclei (%): 86% and 83%
  Population Hoechst High Intensity Objects (%): 12% and 10%
  Population Membrane Permeable-Phenotype (%): 2% and 1%
  Population Mitochondria Different-Phenotype (%): 4% and 10%
  Population Mitotic Cells (%): 59% and 45%
  Population Normal (%): 87% and 89%
  Population Pyknosed Nuclei (%): 6% and 10%
  Population Tubulin-Different-Phenotype (%): 37% and 44%
  Total Cell Count: 1173 and 987
[4]
  Population Apoptotic (%): 46% and 45%
  Population Fragmented Nuclei (%): 4%
  Population Healthy Nuclei (%): 82% and 76%
  Population Hoechst High Intensity Objects (%): 9% and 10%
  Population Membrane Permeable-Phenotype (%): 1%
  Population Mitochondria Different-Phenotype (%): 41% and 44%
  Population Mitotic Cells (%): 53% and 54%
  Population Normal (%): 90% and 89%
  Population Pyknosed Nuclei (%): 13% and 19%
  Population Tubulin-Different-Phenotype (%): 79% and 86%
  Total Cell Count: 379 and 373
[5]
  Population Apoptotic (%): 13% and 26%
  Population Fragmented Nuclei (%): 15% and 9%
  Population Healthy Nuclei (%): 81% and 85%
  Population Hoechst High Intensity Objects (%): 11%
  Population Membrane Permeable-Phenotype (%): 7% and 2%
  Population Mitochondria Different-Phenotype (%): 0% and 2%
  Population Mitotic Cells (%): 86% and 73%
  Population Normal (%): 88%
  Population Pyknosed Nuclei (%): 2% and 4%
  Population Tubulin-Different-Phenotype (%): 22% and 30%
  Total Cell Count: 2777 and 1879
[6]
  Population Apoptotic (%): 55% and 40%
  Population Fragmented Nuclei (%): 6% and 4%
  Population Healthy Nuclei (%): 87% and 83%
  Population Hoechst High Intensity Objects (%): 13% and 9%
  Population Membrane Permeable-Phenotype (%): 2% and 3%
  Population Mitochondria Different-Phenotype (%): 18% and 21%
  Population Mitotic Cells (%): 44% and 59%
  Population Normal (%): 86% and 90%
  Population Pyknosed Nuclei (%): 6% and 11%
  Population Tubulin-Different-Phenotype (%): 74% and 82%
  Total Cell Count: 527 and 510

## CNC(=O)c1c(F)cccc1Nc1nc(Nc2cc3c(cc2OC)CCN3C(=O)CN(C)C)nc2[nH]ccc12
[1]
  Population Apoptotic (%): 62% and 55%
  Population Fragmented Nuclei (%): 4% and 2%
  Population Healthy Nuclei (%): 82% and 86%
  Population Hoechst High Intensity Objects (%): 12%
  Population Membrane Permeable-Phenotype (%): 1% and 0%
  Population Mitochondria Different-Phenotype (%): 46% and 51%
  Population Mitotic Cells (%): 37% and 44%
  Population Normal (%): 87%
  Population Pyknosed Nuclei (%): 13% and 10%
  Population Tubulin-Different-Phenotype (%): 81% and 83%
  Total Cell Count: 326 and 308
[2]
  Population Apoptotic (%): 45% and 56%
  Population Fragmented Nuclei (%): 7%
  Population Healthy Nuclei (%): 75% and 73%
  Population Hoechst High Intensity Objects (%): 44% and 47%
  Population Membrane Permeable-Phenotype (%): 4% and 2%
  Population Mitochondria Different-Phenotype (%): 66% and 59%
  Population Mitotic Cells (%): 54% and 44%
  Population Normal (%): 55% and 52%
  Population Pyknosed Nuclei (%): 17% and 19%
  Population Tubulin-Different-Phenotype (%): 94% and 93%
  Total Cell Count: 246 and 244
[3]
  Population Apoptotic (%): 40% and 83%
  Population Fragmented Nuclei (%): 9% and 7%
  Population Healthy Nuclei (%): 84% and 88%
  Population Hoechst High Intensity Objects (%): 12% and 9%
  Population Membrane Permeable-Phenotype (%): 0%
  Population Mitochondria Different-Phenotype (%): 34% and 30%
  Population Normal (%): 87% and 90%
  Population Pyknosed Nuclei (%): 5% and 4%
  Population Tubulin-Different-Phenotype (%): 81% and 79%
  Total Cell Count: 390 and 332
[4]
  Population Apoptotic (%): 37% and 38%
  Population Fragmented Nuclei (%): 6%
  Population Healthy Nuclei (%): 79% and 80%
  Population Hoechst High Intensity Objects (%): 37% and 45%
  Population Membrane Permeable-Phenotype (%): 8% and 4%
  Population Mitochondria Different-Phenotype (%): 45% and 40%
  Population Mitotic Cells (%): 62% and 61%
  Population Normal (%): 62% and 54%
  Population Pyknosed Nuclei (%): 14% and 12%
  Population Tubulin-Different-Phenotype (%): 93% and 94%
  Total Cell Count: 266 and 259
[5]
  Population Apoptotic (%): 25% and 66%
  Population Fragmented Nuclei (%): 16% and 11%
  Population Healthy Nuclei (%): 80% and 86%
  Population Hoechst High Intensity Objects (%): 21% and 30%
  Population Membrane Permeable-Phenotype (%): 1%
  Population Mitochondria Different-Phenotype (%): 4% and 8%
  Population Mitotic Cells (%): 75% and 33%
  Population Normal (%): 78% and 69%
  Population Pyknosed Nuclei (%): 2% and 1%
  Population Tubulin-Different-Phenotype (%): 63% and 69%
  Total Cell Count: 741 and 531
[6]
  Population Apoptotic (%): 57% and 71%
  Population Fragmented Nuclei (%): 9%
  Population Healthy Nuclei (%): 80% and 77%
  Population Hoechst High Intensity Objects (%): 29% and 35%
  Population Membrane Permeable-Phenotype (%): 5% and 7%
  Population Mitochondria Different-Phenotype (%): 18% and 11%
  Population Mitotic Cells (%): 42% and 28%
  Population Normal (%): 70% and 64%
  Population Pyknosed Nuclei (%): 9% and 13%
  Population Tubulin-Different-Phenotype (%): 87%
  Total Cell Count: 402 and 414

## CCN1CCN(Cc2ccc(C(=O)Nc3ccc(C)c(Oc4ccc5c(c4)CC(=O)N5)c3)cc2C(F)(F)F)CC1.Cl.Cl
[1]
  Population Apoptotic (%): 43% and 61%
  Population Fragmented Nuclei (%): 3% and 7%
  Population Healthy Nuclei (%): 83% and 79%
  Population Hoechst High Intensity Objects (%): 6% and 8%
  Population Membrane Permeable-Phenotype (%): 2%
  Population Mitochondria Different-Phenotype (%): 24% and 20%
  Population Mitotic Cells (%): 56% and 38%
  Population Normal (%): 93% and 91%
  Population Pyknosed Nuclei (%): 12% and 13%
  Population Tubulin-Different-Phenotype (%): 64% and 61%
  Total Cell Count: 609 and 592
[2]
  Population Apoptotic (%): 68% and 69%
  Population Fragmented Nuclei (%): 6% and 5%
  Population Healthy Nuclei (%): 80% and 81%
  Population Hoechst High Intensity Objects (%): 12% and 10%
  Population Membrane Permeable-Phenotype (%): 6% and 2%
  Population Mitochondria Different-Phenotype (%): 30% and 42%
  Population Mitotic Cells (%): 31% and 30%
  Population Normal (%): 87% and 89%
  Population Pyknosed Nuclei (%): 13% and 12%
  Population Tubulin-Different-Phenotype (%): 96% and 95%
  Total Cell Count: 598 and 606
[3]
  Population Apoptotic (%): 40% and 52%
  Population Fragmented Nuclei (%): 4% and 3%
  Population Healthy Nuclei (%): 88% and 89%
  Population Hoechst High Intensity Objects (%): 7% and 8%
  Population Membrane Permeable-Phenotype (%): 2%
  Population Mitochondria Different-Phenotype (%): 9%
  Population Mitotic Cells (%): 59% and 47%
  Population Normal (%): 92% and 91%
  Population Pyknosed Nuclei (%): 7% and 6%
  Population Tubulin-Different-Phenotype (%): 45% and 47%
  Total Cell Count: 907 and 801
[4]
  Population Apoptotic (%): 58% and 78%
  Population Fragmented Nuclei (%): 7% and 5%
  Population Healthy Nuclei (%): 78% and 81%
  Population Hoechst High Intensity Objects (%): 15%
  Population Membrane Permeable-Phenotype (%): 4% and 2%
  Population Mitochondria Different-Phenotype (%): 40% and 44%
  Population Mitotic Cells (%): 41% and 21%
  Population Normal (%): 84%
  Population Pyknosed Nuclei (%): 14% and 12%
  Population Tubulin-Different-Phenotype (%): 97% and 95%
  Total Cell Count: 517 and 556
[5]
  Population Apoptotic (%): 12% and 23%
  Population Fragmented Nuclei (%): 10% and 6%
  Population Healthy Nuclei (%): 85% and 87%
  Population Hoechst High Intensity Objects (%): 9% and 8%
  Population Membrane Permeable-Phenotype (%): 5% and 3%
  Population Mitochondria Different-Phenotype (%): 0% and 1%
  Population Mitotic Cells (%): 87% and 76%
  Population Normal (%): 90% and 91%
  Population Pyknosed Nuclei (%): 4% and 5%
  Population Tubulin-Different-Phenotype (%): 22% and 28%
  Total Cell Count: 2293 and 1602
[6]
  Population Apoptotic (%): 75%
  Population Fragmented Nuclei (%): 10% and 14%
  Population Healthy Nuclei (%): 76% and 73%
  Population Hoechst High Intensity Objects (%): 14% and 17%
  Population Membrane Permeable-Phenotype (%): 13% and 5%
  Population Mitochondria Different-Phenotype (%): 12% and 13%
  Population Mitotic Cells (%): 25%
  Population Normal (%): 85% and 82%
  Population Pyknosed Nuclei (%): 12%
  Population Tubulin-Different-Phenotype (%): 94% and 93%
  Total Cell Count: 709 and 749
